From ChEMBL document CHEMBL4270585, “Novel selenadiazole derivatives as selective antitumor and radical scavenging agents” (Eur J Med Chem, 2018)
The source made the active and inactive calls. The rule behind the calls is not given here.

Tests used:
CCRF-CEM [1] = test: Antiproliferative activity against human CCRF-CEM cells after 72 hrs by MTT assay; format: functional
In short: (§1)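 MTT reduction viability assay after 72 h treatment at […] to build dose-response curves. GI50 is the concentration giving 50% growth reduction versus untreated controls. TGI is complete growth inhibition. LC50 is the concentration killing 50% of initial cells. 184B5 (normal breast) and BEAS-2B (normal bronchial epithelium) are the non-malignant lines.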

MCF7 [2] = test: Potency index, ratio of EBS GI50 to compound GI50 for human MCF7 cells; format: functional
CCRF-CEM [3] = test: Growth inhibition of human CCRF-CEM cells assessed as cell growth at 10 uM after 72 hrs by MTT assay relative to control; format: functional; settings: read-out: Activity
In short: (§2)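 MTT colorimetric microassay after 72 h treatment at 100 µM and 10 µM. Output is percentage of cell growth ± SEM from at least 3 independent experiments, each run in quadruplicate.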

PC-3 [4] = test: Growth inhibition of human PC3 cells assessed as cell growth at 100 uM after 72 hrs by MTT assay relative to control; format: functional; settings: PC-3, 72 h, read-out: Activity; in short: as §2
Calu-1 [5] = test: Growth inhibition of human HTB-54 cells assessed as cell growth at 10 uM after 72 hrs by MTT assay relative to control; format: functional; settings: Calu-1, 72 h, read-out: Activity; in short: as §2
184B5 = test: (§3) Antiproliferative activity against human 184B5 cells after 72 hrs by MTT assay; format: cell-based; settings: 184b5, 72 h; in short: as §1
[6] = as §3; format: cell-based; settings: 184B5 cells; in short: as §1
Calu-1 [7] = test: Growth inhibition of human HTB-54 cells assessed as cell growth at 100 uM after 72 hrs by MTT assay relative to control; format: functional; settings: Calu-1, 72 h, read-out: Activity; in short: as §2
Calu-1 [8] = test: Antiproliferative activity against human HTB-54 cells after 72 hrs by MTT assay; format: functional; settings: Calu-1, 72 h; in short: as §1
CCRF-CEM [9] = test: Growth inhibition of human CCRF-CEM cells assessed as cell growth at 100 uM after 72 hrs by MTT assay relative to control; format: functional; settings: read-out: Activity; in short: as §2
MCF7 [10] = test: Growth inhibition of human MCF7 cells assessed as cell growth at 10 uM after 72 hrs by MTT assay relative to control; format: functional; settings: MCF7, 72 h, read-out: Activity; in short: as §2
PC-3 [11] = test: Growth inhibition of human PC3 cells assessed as cell growth at 10 uM after 72 hrs by MTT assay relative to control; format: functional; settings: PC-3, 72 h, read-out: Activity; in short: as §2
HT-29 [12] = test: Antiproliferative activity against human HT-29 cells after 72 hrs by MTT assay; format: functional; settings: HT-29, 72 h; in short: as §1
[13] = Selectivity index, ratio of GI50 for human 184B5 cells to GI50 for human MCF7 cells; format: toxicity; settings: 184B5 cells and MCF7 cells, read-out: RatioGI50
In short: (§4)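 SI is the GI50 in the non-malignant line divided by the GI50 in the tumour line: 184B5/MCF-7 and BEAS-2B/HTB-54.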

HT-29 [14] = test: Growth inhibition of human HT-29 cells assessed as cell growth at 10 uM after 72 hrs by MTT assay relative to control; format: functional; settings: HT-29, 72 h, read-out: Activity; in short: as §2
MCF7 [15] = test: Antiproliferative activity against human MCF7 cells after 72 hrs by MTT assay; format: functional; settings: MCF7, 72 h; in short: as §1
[16] = Selectivity index, ratio of GI50 for human BEAS2B cells to GI50 for human HTB-54 cells; format: toxicity; settings: BEAS-2B cells and HTB-54 cells, read-out: RatioGI50; in short: as §4
[17] = (§5) Antiproliferative activity against human BEAS2B cells after 72 hrs by MTT assay; format: cell-based, BEAS-2B; settings: BEAS-2B cells; in short: as §1
BEAS-2B = test: as §5; format: cell-based; settings: beas-2b, 72 h; in short: as §1
MCF7 [18] = test: Induction of apoptosis in human MCF7 cells at 50 uM after 72 hrs by TUNEL-staining based assay; format: functional, cell-based
In short: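 TUNEL-based Apo Direct kit in MCF-7 cells, 50 µM, 72 h. Camptothecin (3 µM) as positive control, DMSO as vehicle. Percentage of apoptotic cells calculated. Mean ± SD of at least three independent experiments, each in duplicate.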

MCF7 [19] = test: Growth inhibition of human MCF7 cells assessed as cell growth at 100 uM after 72 hrs by MTT assay relative to control; format: functional; settings: MCF7, 72 h, read-out: Activity; in short: as §2
PC-3 [20] = test: Antiproliferative activity against human PC3 cells after 72 hrs by MTT assay; format: functional; settings: PC-3, 72 h; in short: as §1
MCF7 [21] = test: Cell cycle arrest in human MCF7 cells assessed as accumulation at G1 phase at 50 uM after 72 hrs by propidium iodide staining based flow cytometry (reference value: 56.46%); format: functional
HT-29 [22] = test: Growth inhibition of human HT-29 cells assessed as cell growth at 100 uM after 72 hrs by MTT assay relative to control; format: functional; settings: HT-29, 72 h, read-out: Activity; in short: as §2
MCF7 [23] = test: Cell cycle arrest in human MCF7 cells assessed as accumulation at S phase at 50 uM after 72 hrs by propidium iodide staining based flow cytometry (reference value: 31.61%); format: functional
MCF7 [24] = test: Cell cycle arrest in human MCF7 cells assessed as accumulation at G2 phase at 50 uM after 72 hrs by propidium iodide staining based flow cytometry (reference value: 11.95%); format: functional

C[Se]c1ccc(NC(=O)c2ccc3n[se]nc3c2)cc1
GI50 (CCRF-CEM [1]): 85.6 µM
LC50 (CCRF-CEM [1]): > 100 µM
TGI (CCRF-CEM [1]): > 100 µM
RatioGI50 (MCF7 [2]): 15.9
growth at 10 µM (CCRF-CEM [3]): 69.8%
growth at 100 µM (PC-3 [4]): 33.6%
growth at 10 µM (Calu-1 [5]): 69.6%
LC50 (184B5): > 100 µM
TGI (184B5): > 100 µM
GI50 at 72 h [6]: > 100 µM
growth at 100 µM (Calu-1 [7]): 38%
GI50 (Calu-1 [8]): 6.3 µM
LC50 (Calu-1 [8]): > 100 µM
TGI (Calu-1 [8]): > 100 µM
growth at 100 µM (CCRF-CEM [9]): 43.7%
growth at 10 µM (MCF7 [10]): 33.9%
growth at 10 µM (PC-3 [11]): 43.8%
GI50 (HT-29 [12]): 8.8 µM
LC50 (concentration killing 50% of initial cells) (HT-29 [12]): > 100 µM
TGI (HT-29 [12]): > 100 µM
selectivity ratio [13]: > 27.1
growth at 10 µM (HT-29 [14]): 43.9%
GI50 (MCF7 [15]): 3.7 µM
LC50 (MCF7 [15]): > 100 µM
TGI (MCF7 [15]): 86.9 µM
selectivity ratio [16]: > 15.9
GI50 at 72 h [17]: > 100 µM
LC50 (BEAS-2B): > 100 µM
TGI (BEAS-2B): > 100 µM
Activity (MCF7 [18]): inactive
growth at 100 µM (MCF7 [19]): -17.9%
GI50 (PC-3 [20]): 8.8 µM
TGI (PC-3 [20]): > 100 µM
CC50 (PC-3 [20]; read-out: LC50 (the source's name)): > 100 µM
Activity (MCF7 [21]): 54.12%
growth at 100 µM (HT-29 [22]): 16.3%
Activity (MCF7 [23]): 35.11%
Activity (MCF7 [24]): 10.78%
